# Source: BindingDB's records for doi:10.1016/j.bmc.2015.06.007 (Taipei Medical University, 2015)
# Target: T1, Tumor necrosis factor ligand superfamily member 11 (Mus musculus, UniProt O35235)
# T1 sequence (O35235 whole entry): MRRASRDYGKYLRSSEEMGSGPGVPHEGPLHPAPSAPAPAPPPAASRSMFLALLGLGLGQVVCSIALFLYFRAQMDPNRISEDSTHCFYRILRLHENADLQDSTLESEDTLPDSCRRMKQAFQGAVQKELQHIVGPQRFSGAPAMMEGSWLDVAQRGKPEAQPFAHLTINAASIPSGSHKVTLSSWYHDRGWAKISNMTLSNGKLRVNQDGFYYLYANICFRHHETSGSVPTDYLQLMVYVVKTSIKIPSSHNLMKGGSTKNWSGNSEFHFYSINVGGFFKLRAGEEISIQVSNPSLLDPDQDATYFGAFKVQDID
# Assay: Inhibition of recombinant mouse RANKL-induced TRAP activity in mouse RAW264.7 cells using 4-nitrophenyl phosphate as TRAP substrate preincubated for 4 days followed by substrate addition measured after 15 mins by ELISA reader analysis
# Summary of the method: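 RAW264.7 cells (2 × 10⁴ per well) were cultured 4 days in α-MEM with 10% FBS, 2 mM L-glutamine and murine RANKL 100 ng/mL, with or without compound. Cells were lysed in 0.1% Triton X-100/50 mM Tris-HCl pH 7.2 on ice. They were incubated with 2 mg/mL 4-nitrophenyl phosphate in 0.09 M citrate for 15 min at 37 °C, stopped with 0.1 N NaOH, and read at 405 nm. Protein was measured by BCA.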
row,SMILES,IC50
1,O=c1oc2ccc(-c3ccc(F)cc3F)cc2c(=O)n1-c1cc(F)ccc1F,4.31 µM
2,O=c1oc2ccc(-c3ccc(F)cc3F)cc2c(=O)n1-c1cccc(C(F)(F)F)c1,4.29 µM
3,C#Cc1cccc(-n2c(=O)oc3ccc(-c4ccc(F)cc4F)cc3c2=O)c1,3.7 µM
4,O=c1oc2ccccc2c(=O)n1-c1ccc(Cl)cc1F,10.6 µM
